The results in this text go back to ChEMBL document CHEMBL4014306, “Pyrazolopyrimidines as Potent Stimulators for Transient Receptor Potential Canonical 3/6/7 Channels” (J Med Chem, 2017).

Type in all cases: cell-based
Data set [1] addresses T1, Short transient receptor potential channel 3 (Homo sapiens) (UniProt Q13507).
T1 sequence (whole entry): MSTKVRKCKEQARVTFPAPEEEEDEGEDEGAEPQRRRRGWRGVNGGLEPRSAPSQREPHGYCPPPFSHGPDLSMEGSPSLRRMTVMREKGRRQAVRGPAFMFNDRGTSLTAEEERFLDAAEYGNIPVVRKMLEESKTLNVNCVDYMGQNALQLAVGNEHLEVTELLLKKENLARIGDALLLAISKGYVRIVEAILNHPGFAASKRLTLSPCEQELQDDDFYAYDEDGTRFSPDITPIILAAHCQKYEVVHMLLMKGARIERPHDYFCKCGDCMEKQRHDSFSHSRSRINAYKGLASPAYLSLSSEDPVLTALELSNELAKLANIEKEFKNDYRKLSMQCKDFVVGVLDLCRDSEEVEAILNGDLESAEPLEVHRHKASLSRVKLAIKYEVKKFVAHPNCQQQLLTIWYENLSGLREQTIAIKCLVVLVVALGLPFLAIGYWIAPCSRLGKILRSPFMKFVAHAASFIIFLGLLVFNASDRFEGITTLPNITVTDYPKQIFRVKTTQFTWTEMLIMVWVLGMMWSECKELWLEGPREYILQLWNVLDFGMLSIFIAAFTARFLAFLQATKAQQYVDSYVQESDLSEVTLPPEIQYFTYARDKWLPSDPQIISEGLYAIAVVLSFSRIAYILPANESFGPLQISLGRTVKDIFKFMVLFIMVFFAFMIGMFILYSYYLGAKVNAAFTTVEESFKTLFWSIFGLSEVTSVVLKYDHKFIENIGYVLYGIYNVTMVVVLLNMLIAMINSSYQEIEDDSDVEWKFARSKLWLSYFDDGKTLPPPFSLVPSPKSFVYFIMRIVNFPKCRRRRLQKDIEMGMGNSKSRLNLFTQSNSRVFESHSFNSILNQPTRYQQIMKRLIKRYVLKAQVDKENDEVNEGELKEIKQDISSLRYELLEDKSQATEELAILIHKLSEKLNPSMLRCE
As to the kind of experiment: Agonist activity at human TRPC3 expressed in HEK293 cells assessed as induction of channel current at 10 uM measured for 2.5 mins in presence of 0.5 mM Ca2+ by whole cell patch-clamp method. In short, it runs like this:
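Whole-cell recording of human TRPC3 HEK293 cells in bath with 0.5 mM Ca2+. Pipette had 400 nM free Ca2+ buffered by BAPTA. Ramps +100 to −100 mV every 1 s. Compound at 10 μM applied by perfusion; I–V compared against basal.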

Data set [2] relates to HEK293. The experiment in a line: Induction of membrane potential depolarization in HEK293 cells measured for 2.5 mins by FLIPR assay. The settings on record: human, hek293, 2.5 min. Summed up:
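Parental HEK293 cells on a FlexStation at 32 °C, loaded with Fluo4-AM or FMP dye, in 2 mM Ca2+ extracellular saline, pH 7.4. Compound added and fluorescence read as F/F0.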

The subject of data set [3] is HEK293. The experiment in a line: Induction of intracellular calcium level in HEK293 cells at 30 uM measured for 2.5 mins by Fluo-4-AM dye based FLIPR assay. The settings on record: human, hek293, 2.5 min. For orientation: A change in cytosolic calcium serves as a functional read-out for many receptors and channels.
Data set [4] has as its target T1, Short transient receptor potential channel 3 (Homo sapiens). The experiment in a line: Agonist activity at human TRPC3 expressed in HEK293 cells assessed as induction of membrane depolarization measured for 2.5 mins in presence of 2 mM Ca2+ by FLIPR membrane potential dye-based fluorescence assay. Summed up: (§1)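 HEK293 cells stably expressing human TRPC3, run on a FlexStation at 32 °C. Loaded with FMP dye, or Fluo-type Ca2+ dye with 2 mM probenecid. Extracellular NaCl/HEPES saline, pH 7.4, with 2 mM Ca2+ (standard) or 0.5 mM Ca2+. Read as F/F0. In 0.5 mM Ca2+, FMP EC50 from a Hill fit, n = 6.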

Data set [5] shares this target. The experiment in a line: Agonist activity at human TRPC3 expressed in HEK293 cells assessed as induction of membrane depolarization measured for 2.5 mins in presence of 0.5 mM Ca2+ by FLIPR membrane potential dye-based fluorescence assay. Summed up: as §1
In data set [6] the target is T2, Short transient receptor potential channel 3 (Rattus norvegicus) (UniProt Q9JMI9).
T2 sequence (whole entry): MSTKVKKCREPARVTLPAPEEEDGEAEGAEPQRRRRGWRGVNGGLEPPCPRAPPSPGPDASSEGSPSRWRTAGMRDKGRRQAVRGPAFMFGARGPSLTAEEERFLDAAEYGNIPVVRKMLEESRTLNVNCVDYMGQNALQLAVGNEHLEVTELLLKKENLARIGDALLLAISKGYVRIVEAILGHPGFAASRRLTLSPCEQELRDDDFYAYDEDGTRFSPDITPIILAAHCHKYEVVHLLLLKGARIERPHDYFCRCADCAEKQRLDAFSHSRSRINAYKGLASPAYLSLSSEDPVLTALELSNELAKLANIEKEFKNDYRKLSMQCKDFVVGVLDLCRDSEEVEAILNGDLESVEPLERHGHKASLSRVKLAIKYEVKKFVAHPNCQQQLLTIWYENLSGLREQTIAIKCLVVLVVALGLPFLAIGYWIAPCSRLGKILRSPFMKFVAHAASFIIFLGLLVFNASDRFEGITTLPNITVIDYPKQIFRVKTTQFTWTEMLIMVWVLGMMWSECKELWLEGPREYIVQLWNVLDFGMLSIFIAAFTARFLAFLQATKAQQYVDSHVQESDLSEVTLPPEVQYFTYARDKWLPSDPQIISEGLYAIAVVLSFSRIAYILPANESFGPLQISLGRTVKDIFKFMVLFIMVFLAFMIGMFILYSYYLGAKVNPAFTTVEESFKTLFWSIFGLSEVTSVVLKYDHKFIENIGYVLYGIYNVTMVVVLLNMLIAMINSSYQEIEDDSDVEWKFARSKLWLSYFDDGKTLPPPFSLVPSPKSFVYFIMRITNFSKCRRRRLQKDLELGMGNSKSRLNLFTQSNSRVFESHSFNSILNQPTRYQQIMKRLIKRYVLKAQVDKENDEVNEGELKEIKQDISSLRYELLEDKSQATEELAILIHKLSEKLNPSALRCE
The experiment in a line: Agonist activity at TRPC3 in rat primary glomerular mesangial cells assessed as increase in intracellular calcium level at 1 uM by Fluo4-AM dye-based fluorescence assay. In short, it runs like this: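 Rat glomerular mesangial cells, isolated by graded sieving from male Sprague–Dawley rats, collagenase-digested, cultured in RPMI 1640 with 17% FBS. Grown overnight on coverslips, then loaded with 10 μM Fluo4-AM and 0.02% pluronic F-127 for 1 h at 37 °C in 1 mM Ca2+ saline, pH 7.4. Compound at 1 μM. Confocal imaging, ex 488/em 515 nm, read as F/F0. For the 2-APB condition, 30 μM 2-APB for 2 min beforehand and kept during compound application.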

Data set [7] in a line: Selectivity ratio of EC50 for mouse TRPC6 expressed in HEK293 cells co-expressing Gq11-PLCbeta fused M5 receptor assessed as increase in intracellular calcium level to EC50 for human TRPC3 expressed in HEK293 cells assessed as induction of membrane depolarization in presence of 0.5 mM Ca2+.

Activity calls are given as the source filed them. The calls are words filed in the database; no cut-off is given here. A value given as a limit tells only on which side of the number the result lay.

Turning to `CCOC(=O)N1CCC(c2cc(O)n3nc(C)c(-c4ccc(F)cc4)c3n2)CC1`, the outcome in data set [1] was Active. The Activity entry in the data set on HEK293 [2] is “Non-Toxic”; in the data set on HEK293 [3], “Non-Toxic”; in data set [5] it was “Dose-dependent effect”. Besides, the result in data set [4] was inactive.
`Cc1nn2c(O)cc(C3CCN(C(=O)OCc4ccccc4)CC3)nc2c1-c1ccc(F)cc1`: the outcome in data set [6] was Active.
As for `CCOC(=O)N1CCC(c2cc(O)n3nc(C)c(-c4ccc(C(F)(F)F)cc4)c3n2)CC1`, the Ratio EC50 in data set [7] is over 70.
